In ChEMBL document CHEMBL3108732, “Synthesis and evaluation of analogues of N-phthaloyl-l-tryptophan (RG108) as inhibitors of DNA methyltransferase 1” (J Med Chem, 2014):
The source made the active and inactive calls. No cut-off for these calls is given here.

Experiments:
[1] = target: T1, DNA (cytosine-5)-methyltransferase 1 (Homo sapiens, UniProt P26358); experiment: Inhibition of human recombinant DNMT1 expressed in […] assessed as inhibition of tritiated methyl incorporation from [3H]-labeled AdoMet into hemimethylated DNA duplex at 500 uM after 2 hrs by liquid scintillation counting analysis relative to control; format: cell-based
T1 sequence (P26358 whole entry): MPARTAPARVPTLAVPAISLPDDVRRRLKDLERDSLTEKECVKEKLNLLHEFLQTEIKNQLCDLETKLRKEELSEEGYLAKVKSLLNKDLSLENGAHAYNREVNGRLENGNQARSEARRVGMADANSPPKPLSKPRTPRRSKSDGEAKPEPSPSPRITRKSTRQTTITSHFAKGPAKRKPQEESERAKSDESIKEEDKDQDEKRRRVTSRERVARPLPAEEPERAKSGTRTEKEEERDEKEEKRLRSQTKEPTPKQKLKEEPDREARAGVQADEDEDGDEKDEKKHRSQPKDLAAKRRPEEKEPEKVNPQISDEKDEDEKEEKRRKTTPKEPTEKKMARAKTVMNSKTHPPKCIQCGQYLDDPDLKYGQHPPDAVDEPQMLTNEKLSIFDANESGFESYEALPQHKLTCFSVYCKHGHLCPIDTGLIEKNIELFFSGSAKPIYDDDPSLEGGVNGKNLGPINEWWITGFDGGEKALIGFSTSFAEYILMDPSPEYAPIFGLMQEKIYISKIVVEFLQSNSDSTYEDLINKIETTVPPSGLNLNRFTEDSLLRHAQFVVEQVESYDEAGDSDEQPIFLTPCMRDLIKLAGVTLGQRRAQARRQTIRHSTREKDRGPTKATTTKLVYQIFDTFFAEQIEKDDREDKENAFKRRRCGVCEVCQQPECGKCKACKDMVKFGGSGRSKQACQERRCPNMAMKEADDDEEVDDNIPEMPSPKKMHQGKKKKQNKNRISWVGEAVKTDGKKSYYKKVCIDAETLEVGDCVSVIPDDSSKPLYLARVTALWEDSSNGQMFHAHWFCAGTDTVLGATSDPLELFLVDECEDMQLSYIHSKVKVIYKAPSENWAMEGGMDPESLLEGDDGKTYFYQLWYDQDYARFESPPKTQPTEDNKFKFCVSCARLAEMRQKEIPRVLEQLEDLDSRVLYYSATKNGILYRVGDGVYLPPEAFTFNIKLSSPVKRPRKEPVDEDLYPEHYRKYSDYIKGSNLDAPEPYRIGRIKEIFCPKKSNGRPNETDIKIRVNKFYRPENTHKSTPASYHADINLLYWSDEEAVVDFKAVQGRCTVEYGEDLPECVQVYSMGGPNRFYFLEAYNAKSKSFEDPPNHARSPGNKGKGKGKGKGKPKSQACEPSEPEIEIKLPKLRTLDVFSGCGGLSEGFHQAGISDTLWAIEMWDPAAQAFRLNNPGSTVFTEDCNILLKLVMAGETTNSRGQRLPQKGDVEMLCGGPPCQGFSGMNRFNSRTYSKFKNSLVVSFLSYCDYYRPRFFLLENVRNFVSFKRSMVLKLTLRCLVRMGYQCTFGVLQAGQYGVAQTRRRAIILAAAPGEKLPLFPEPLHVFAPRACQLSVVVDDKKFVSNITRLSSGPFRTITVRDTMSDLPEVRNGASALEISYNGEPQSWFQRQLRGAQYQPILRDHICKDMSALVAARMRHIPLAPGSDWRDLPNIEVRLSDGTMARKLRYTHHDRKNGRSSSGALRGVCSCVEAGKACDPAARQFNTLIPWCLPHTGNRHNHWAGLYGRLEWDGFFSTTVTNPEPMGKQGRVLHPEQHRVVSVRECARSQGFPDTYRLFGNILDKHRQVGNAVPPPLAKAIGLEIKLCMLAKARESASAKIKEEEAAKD
In short: (§1)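 Human recombinant DNMT1 transferred tritiated methyl from [3H]-AdoMet onto a short hemimethylated DNA duplex carrying 8 CpGs, and direct incorporation of the radiolabel was measured. Compounds were first screened at a single concentration.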

[2] = target: T1, DNA (cytosine-5)-methyltransferase 1; experiment: Inhibition of human recombinant DNMT1 expressed in […] assessed as inhibition of tritiated methyl incorporation from [3H]-labeled AdoMet into hemimethylated DNA duplex after 2 hrs by liquid scintillation counting analysis; format: cell-based; in short: as §1
DU-145 = experiment: Cytotoxicity against human DU145 cells after 72 hrs by MTS assay; format: functional; settings: DU-145, 72 h, read-out: TC50 (the source's name)
[3] = Inhibition of G9a (unknown origin) by [3H]-SAM incorporation assay
In short: (§2)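 In vitro methyltransferase activity was quantified with a biotin–avidin microplate kinetic assay based on [3H]-SAM incorporation. G9a was tested up to 1 mM.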

[4] = Inhibition of Escherichia coli DAM by [3H]-SAM incorporation assay; in short: as §2
[5] = Inhibition of Spiroplasma M.SssI using unmethylated DNA as substrate after 2 hrs by agarose gel electrophoresis
[6] = target: DNA (cytosine-5)-methyltransferase 3A (Mus musculus) (UniProt O88508); experiment: Binding affinity to mouse Dnmt3A catalytic domain assessed as inhibition of AdoHcy binding at 0.85 mM by WaterLOGSY spectroscopic analysis

| SMILES | inhibition [1] | IC50 [2] | CC50 (DU-145) | other results |
| --- | --- | --- | --- | --- |
| O=C(O)CN1C(=O)c2ccccc2C1=O | inactive | – | – | – |
| O=C(O)[C@H](Cc1c[nH]c2ccccc12)n1c(=O)[nH]c2ccccc2c1=O | inactive | – | – | – |
| O=C(O)[C@H]1[C@@H](Cc2c[nH]c3ccccc23)CCN1C(=O)c1ccc2ccccc2c1 | – | 50 µM | 130 µM | – |
| O=C(O)[C@@H]1[C@H](Cc2c[nH]c3ccccc23)CCN1C(=O)CN1C(=O)c2ccccc2C1=O | inactive | – | – | – |
| O=C(O)[C@H](Cc1c[nH]c2ccccc12)NSc1ccc([N+](=O)[O-])cc1[N+](=O)[O-] | – | 40 µM | 103 µM | – |
| O=C(O)[C@H](Cc1csc2ccccc12)N1C(=O)c2ccccc2C1=O | – | 230 µM | – | – |
| N[C@@H](Cc1c[nH]c2ccccc12)C(=O)O | inactive | – | – | – |
| O=C(O)[C@@H]1[C@H](Cc2c[nH]c3ccccc23)CCN1C(=O)c1ccccc1 | – | 98 µM | 230 µM | – |
| O=C(O)[C@@H](Cc1c[nH]c2ccccc12)CN1C(=O)c2ccccc2C1=O | inactive | – | – | – |
| O=C(O)C1C(Cc2c[nH]c3ccccc23)CCN1C(=O)c1ccccc1 (stereo not given) | 50% | – | – | IC50 [3]: > 1000 µM; IC50 [4]: > 750 µM |
| O=C(O)C[C@H](Cc1c[nH]c2ccccc12)N1C(=O)c2ccccc2C1=O | inactive | – | – | – |
| O=C(O)[C@H](Cc1c[nH]cn1)N1C(=O)c2ccccc2C1=O | inactive | – | – | – |
| O=C(O)[C@H](Cc1c[nH]c2ccccc12)N1C(=O)c2ccccc2C1=O | – | 390 µM | 660 µM | IC50 [5]: 0.115 µM; inhibition [6]: 50% |
| O=C(O)[C@H](Cc1c[nH]c2ccccc12)NSc1ncccc1[N+](=O)[O-] | – | 20 µM | 211 µM | – |
| O=C(O)[C@H](Cc1c[nH]c2ccccc12)CN1C(=O)c2ccccc2C1=O | inactive | – | – | – |
| O=C(O)[C@H](Cc1ccccc1)N1C(=O)c2ccccc2C1=O | inactive | – | – | – |
| O=C(O)[C@@H]1[C@H](Cc2c[nH]c3ccccc23)CCN1C(=O)c1ccc2ccccc2c1 | – | 128 µM | 280 µM | – |
| O=C(O)[C@H](Cc1cc(=O)[nH]c2ccccc12)N1C(=O)c2ccccc2C1=O | inactive | – | – | – |
| O=C(CN1C(=O)c2ccccc2C1=O)N[C@@H](Cc1c[nH]c2ccccc12)C(=O)O | inactive | – | – | – |
| O=C(O)[C@@H]1[C@H](Cc2c[nH]c3ccccc23)CCN1Sc1ccc([N+](=O)[O-])cc1[N+](=O)[O-] | – | 80 µM | 250 µM | – |
| O=C(O)C1C(Cc2c[nH]c3ccccc23)CCN1C(=O)c1ccc2ccccc2c1 (stereo not given) | 50% | – | – | – |
| O=C(O)[C@H]1[C@@H](Cc2c[nH]c3ccccc23)CCN1C(=O)c1ccccc1 | – | 73 µM | 232 µM | – |
| NC(=O)[C@H](Cc1c[nH]c2ccccc12)N1C(=O)c2ccccc2C1=O | inactive | – | – | – |
